Results on eight molecules are retold here after ChEMBL document CHEMBL2380256, “Discovery of novel Jak2-Stat pathway inhibitors with extended residence time on target” (Bioorg Med Chem Lett, 2013).

Experiment [1] addresses Tyrosine-protein kinase JAK2 (Homo sapiens, UniProt O60674). The experiment is described as follows: Inhibition of JAK2 (unknown origin) using biotinylated TYK2 peptide as substrate after 60 mins.
The nature of experiment [2]: Growth inhibition of mouse BA/F3 cells transfected with JAK3 TEL domain after 24 hrs by Alamar Blue assay. As to conditions: BaF3, 24 h. The format is functional, cell-based.
The target in experiment [3] is T1, Tyrosine-protein kinase JAK3 (Homo sapiens, UniProt P52333).
T1 sequence (P52333 whole entry): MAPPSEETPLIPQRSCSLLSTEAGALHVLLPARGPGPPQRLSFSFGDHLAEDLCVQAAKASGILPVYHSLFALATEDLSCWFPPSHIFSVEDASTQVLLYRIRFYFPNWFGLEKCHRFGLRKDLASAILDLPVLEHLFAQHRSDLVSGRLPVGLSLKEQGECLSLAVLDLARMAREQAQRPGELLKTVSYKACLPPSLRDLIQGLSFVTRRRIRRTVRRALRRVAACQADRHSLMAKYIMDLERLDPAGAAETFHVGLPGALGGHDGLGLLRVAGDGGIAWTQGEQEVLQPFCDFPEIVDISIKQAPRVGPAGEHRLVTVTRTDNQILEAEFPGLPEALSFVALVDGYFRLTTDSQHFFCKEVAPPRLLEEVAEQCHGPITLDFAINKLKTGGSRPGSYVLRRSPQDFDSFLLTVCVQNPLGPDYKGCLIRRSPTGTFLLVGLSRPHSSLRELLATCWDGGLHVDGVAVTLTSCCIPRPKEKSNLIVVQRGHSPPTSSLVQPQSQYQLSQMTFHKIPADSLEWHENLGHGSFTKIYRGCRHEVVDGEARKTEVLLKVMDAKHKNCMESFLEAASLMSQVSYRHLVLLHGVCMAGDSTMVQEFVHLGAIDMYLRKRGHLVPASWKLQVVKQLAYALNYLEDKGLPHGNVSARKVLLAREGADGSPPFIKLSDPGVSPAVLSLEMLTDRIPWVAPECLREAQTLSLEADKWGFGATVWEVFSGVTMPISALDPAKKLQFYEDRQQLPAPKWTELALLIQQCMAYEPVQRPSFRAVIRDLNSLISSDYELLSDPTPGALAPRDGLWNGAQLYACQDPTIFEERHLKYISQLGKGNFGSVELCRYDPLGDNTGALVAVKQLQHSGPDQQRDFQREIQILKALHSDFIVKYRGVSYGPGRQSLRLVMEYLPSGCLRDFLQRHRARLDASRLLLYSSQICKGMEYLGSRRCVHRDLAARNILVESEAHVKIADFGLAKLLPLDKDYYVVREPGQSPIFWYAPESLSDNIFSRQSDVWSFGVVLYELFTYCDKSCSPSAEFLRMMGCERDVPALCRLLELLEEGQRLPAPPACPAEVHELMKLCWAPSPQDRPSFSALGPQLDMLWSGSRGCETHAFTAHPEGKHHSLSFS
Kind of experiment: Inhibition of JAK3 (unknown origin) using biotinylated poly-EY peptide as substrate after 60 mins by HTRF assay.

The next experiment is filed under the species Homo sapiens. The experiment is described as follows: Selectivity ratio of IC50 for JAK3 (unknown origin) to IC50 for JAK2 (unknown origin). Put shortly:
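Jak2 and Jak3 enzyme IC50s determined at 5 mM ATP; the ratio is the Jak3 IC50 divided by the Jak2 IC50.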

Experiment [4] can be described thus: Growth inhibition of mouse BA/F3 cells transfected with JAK2 TEL domain after 24 hrs by Alamar Blue assay. The format is functional. The following applies: BaF3, 24 h.
Experiment [5] in a line: Growth inhibition of human UKE1 cells harboring JAK2 V617F mutant after 2 days by [3H]-thymidine incorporation assay. The format is functional.
Another experiment has as its system SET-2. The experiment is described as follows: Growth inhibition of human SET2 harboring JAK2 V617F mutant after 24 hrs by Alamar Blue assay. In kind it is functional. The following applies: SET-2, 24 h.

Molecules are shown by their SMILES.

Sequence of Tyrosine-protein kinase JAK2 (O60674 whole entry, the tested form may be a part): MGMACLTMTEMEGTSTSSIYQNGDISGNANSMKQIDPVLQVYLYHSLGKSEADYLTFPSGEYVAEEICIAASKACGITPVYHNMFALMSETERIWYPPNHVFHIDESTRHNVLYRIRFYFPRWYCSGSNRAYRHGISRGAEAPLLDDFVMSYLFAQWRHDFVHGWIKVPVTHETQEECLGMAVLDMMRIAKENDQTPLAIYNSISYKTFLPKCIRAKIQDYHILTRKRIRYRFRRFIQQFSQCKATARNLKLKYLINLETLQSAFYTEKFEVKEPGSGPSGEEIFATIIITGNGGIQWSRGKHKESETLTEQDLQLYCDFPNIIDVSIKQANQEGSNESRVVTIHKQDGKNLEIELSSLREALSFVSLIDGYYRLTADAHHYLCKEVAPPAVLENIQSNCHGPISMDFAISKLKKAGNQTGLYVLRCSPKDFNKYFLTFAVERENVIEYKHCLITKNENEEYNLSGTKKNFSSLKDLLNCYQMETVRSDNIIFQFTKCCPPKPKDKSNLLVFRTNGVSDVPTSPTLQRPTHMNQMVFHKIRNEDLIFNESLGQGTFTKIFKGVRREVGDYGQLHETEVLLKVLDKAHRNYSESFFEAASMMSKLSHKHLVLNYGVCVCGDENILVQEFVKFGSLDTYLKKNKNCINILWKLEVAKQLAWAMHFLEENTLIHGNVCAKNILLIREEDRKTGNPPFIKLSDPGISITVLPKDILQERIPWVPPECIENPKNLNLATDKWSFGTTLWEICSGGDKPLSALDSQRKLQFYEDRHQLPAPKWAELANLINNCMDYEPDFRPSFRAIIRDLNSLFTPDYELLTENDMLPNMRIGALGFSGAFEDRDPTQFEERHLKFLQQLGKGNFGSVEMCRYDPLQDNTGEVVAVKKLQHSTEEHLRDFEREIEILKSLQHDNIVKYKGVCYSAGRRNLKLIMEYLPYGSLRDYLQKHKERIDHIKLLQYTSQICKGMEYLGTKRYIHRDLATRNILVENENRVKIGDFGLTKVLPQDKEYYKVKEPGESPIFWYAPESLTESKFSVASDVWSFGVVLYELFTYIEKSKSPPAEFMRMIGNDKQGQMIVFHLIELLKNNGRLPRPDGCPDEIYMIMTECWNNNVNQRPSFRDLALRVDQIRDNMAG

Turning to `Cc1cc(Nc2nc(N[C@@H](C)c3ccc(F)cn3)c(F)c(N3CCS(=O)(=O)CC3)n2)n[nH]1`, the IC50 in experiment [1] is 3 nM; in experiment [3] it was 4 nM. In addition, the GI50 in experiment [2] (read-out: GI50) was found to be 270 nM.

For the molecule `Cc1cc(Nc2nc(N[C@@H](C)c3ccc(F)cn3)c(Cl)c(N3CCOCC3)n2)[nH]n1`, the IC50 was determined as 6 nM in experiment [1] and 262 nM in experiment [3].

For `Cc1cc(Nc2cc(N3CCOCC3)nc(N[C@@H](C)c3ncc(F)cn3)n2)n[nH]1`, the Ratio IC50 in the experiment listed under Homo sapiens is over 10.

Consider `Cc1cc(Nc2nc(N[C@@H](C)c3ncc(F)cn3)cc(N3CCOCC3)n2)n[nH]1`, for which the IC50 in experiment [1] was determined as 5 nM; in experiment [3], 95 nM. The GI50 in experiment [4] was 58 nM.

In the case of `Cc1cc(Nc2nc(N[C@@H](C)c3ccc(F)cn3)c(F)c(N3CCNCC3)n2)n[nH]1`, the IC50 in experiment [1] was determined as 4 nM; in experiment [3], 30 nM. This molecule yielded a GI50 in experiment [2] of 480 nM.

`Cc1cc(Nc2nc(N[C@@H](C)c3ccc(F)cn3)c(F)c(N3CCN(S(C)(=O)=O)CC3)n2)n[nH]1`: the IC50 in experiment [1] turned out to be 3 nM; in experiment [3], 20 nM. In experiment [2], this molecule came in with a GI50 of 50 nM.

With `Cc1cc(Nc2nc(O[C@@H](C)c3ncc(F)cc3F)c(F)c(N3CCOCC3)n2)n[nH]1`, the IC50 in experiment [1] came to 4 nM; in experiment [3], 45 nM. Further, the GI50 in experiment [5] amounted to 30 nM; in experiment [4] it was 10 nM; in experiment [2] (read-out: GI50), 430 nM; with SET-2 it was 18 nM.

Consider `Cc1cc(Nc2nc(N[C@@H](C)c3ncc(F)cn3)c(F)c(N3CCOCC3)n2)n[nH]1`, for which the GI50 in experiment [4] is 15 nM; in experiment [2] (read-out: GI50) it was 390 nM. In addition, the Ratio IC50 in the experiment filed under Homo sapiens was 76.
